This is an account of results in ChEMBL document CHEMBL1148262, “Stability studies of C-4',6' acetal benzylmaltosides synthesized as inhibitors of smooth muscle cell proliferation” (Bioorg Med Chem Lett, 2004).

One may read the half-life as the time in which the quantity being followed falls by half. A high value points to slow decline. A word on the IC50: it is the point on the concentration scale where inhibition reaches its midpoint. Lower therefore signals greater potency.

Data set [1] is described as follows: Half-life of compound at a pH of 1.4 was determined. It counts as ADME. The conditions noted are these: pH 1.4.
Data set [2] is described as follows: Half-life of compound at a pH of 2.5 was determined. It counts as ADME. The following applies: pH 2.5.
Data set [3] is described as follows: Half-life of compound at a pH of 1 was determined. It counts as ADME. The following applies: pH 1.
Data set [4] is described as follows: Half-life of compound at a pH of 3.5 was determined. The conditions noted are these: pH 3.5. It counts as ADME.
Data set [5] is described as follows: Half-life of compound at a pH of 4 was determined. It counts as ADME. The conditions noted are these: pH 4.
A short description of data set [6]: Half-life of compound at a pH of 4.5 was determined. It counts as ADME. The conditions noted are these: pH 4.5.
A further data set has as its system HASMC. In words: Concentration inducing 50% inhibition of Human aortic smooth muscle cell (HASMC) proliferation. It counts as functional, cell-based. The method in brief: (§1)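 HASMC or HAEC from passage 3–6, grown to 70–80% confluence in 24-well plates, then held 24–48 h without serum or growth factors to make them quiescent. Restimulated with serum or growth factor for 24 h with 0.5 µCi/mL ³H-thymidine. Compounds were added from 50% ethanol stock at 1–100 µM. TCA-precipitable counts were measured in triplicate, as percent of stimulated control, and IC50 was derived.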

Data set [7] can be described thus: Half-life of compound at a pH of 3 was determined. The following applies: pH 3. It counts as ADME.
Data set [8] can be described thus: Half-life of compound at a pH of 1.9 was determined. It counts as ADME. The conditions noted are these: pH 1.9.
Data set [9] is described as follows: Stability of compound determined in medium mimicking stomach as percent remaining at 18-20 hr at a pH of 1. It counts as ADME. The conditions noted are these: pH 1.
Data set [10] in a line: Concentration inducing 50% inhibition of human aortic endothelial cell (HAEC) proliferation. In kind it is functional, cell-based. An outline of the steps: as §1
A short description of data set [11]: Percent degradation of compound at a pH of 1 over a 18 hr period. The conditions noted are these: pH 1; read-out: Degradation. In kind it is ADME.
The next data set relates to Rattus norvegicus. Description: In vivo percent reduction in intimal thickening rat balloon injury model at a dose of 100 mg/kg; Range is 18-39 %. In kind it is functional.

Structures are written as SMILES.

Turning to `CC(=O)Nc1cc(CO[C@@H]2O[C@@H](COC(=O)c3ccccc3)[C@H](O[C@H]3OC4CO[C@@H](Cc5ccccc5)OC4[C@H](O)[C@@H]3O)[C@H](O)[C@@H]2O)ccc1Cl` (stereo not given in full), the half-life in data set [1], in [2], in [3], in data set [4], in data set [5] and in [6] was over 20 h each time. For the same compound, the half-life in data set [7] and in [8] was over 20 h each time. In the data set with HASMC, this compound showed an IC50 of 35 nM. Also, the Remaining in data set [9] is recorded as 94%.

As for `CC(=O)Nc1cc(CO[C@@H]2O[C@@H](COC(=O)c3ccccc3)[C@H](O[C@H]3OC4CO[C@@H](C)OC4[C@H](O)[C@@H]3O)[C@H](O)[C@@H]2O)ccc1Cl` (stereo not given in full), the half-life in data set [1], in [2], in [3], in data set [4], in data set [5] and in data set [6] was over 20 h each time. Moreover, the half-life in data set [7] and in data set [8] was over 20 h each time. For the same compound, the IC50 in data set [10] came out at 257 nM; with HASMC it was 103 nM. Moreover, the degraded at 18 h in [11] was found to be 32%. In data set [9], this compound gave a Remaining of 68%.

As to `CC(=O)Nc1cc(CO[C@@H]2O[C@@H](COC(=O)c3ccccc3)[C@H](O[C@H]3OC4CO[C@@H](C(C)C)OC4[C@H](O)[C@@H]3O)[C@H](O)[C@@H]2O)ccc1Cl` (stereo not given in full), the half-life in data set [1], in data set [2], in [3], in data set [4], in [5] and in [6] was over 20 h in each case. Further, the half-life in data set [7] and in [8] was over 20 h each time. The compound further registered an IC50 in the data set on HASMC of 3 nM. The compound further had a Remaining in data set [9] of 53%.

Consider `CC[C@@H]1OCC2O[C@H](O[C@@H]3[C@H](O)[C@H](O)[C@H](OCc4ccc(Cl)c(NC(C)=O)c4)O[C@H]3COC(=O)c3ccccc3)[C@@H](O)[C@@H](O)C2O1` (stereo not given in full), for which the half-life in data set [1], in data set [2], in [3], in data set [4], in data set [5] and in [6] was over 20 h each time. The half-life in [7] and in [8] was over 20 h each time. Moreover, the IC50 is 235 nM in [10] and 37 nM in the data set on HASMC. In [9], the Remaining was 52%.

Take `CC(=O)Nc1cc(CO[C@@H]2O[C@@H](COC(=O)c3ccccc3)[C@H](O[C@H]3OC4CO[C@@H](c5ccc([N+](=O)[O-])cc5)OC4[C@H](O)[C@@H]3O)[C@H](O)[C@@H]2O)ccc1Cl` (stereo not given in full): the IC50 in data set [10] stood at 368 nM; in the data set with HASMC, 3 nM.

In the case of `CC(=O)Nc1cc(CO[C@@H]2O[C@@H](COC(=O)c3ccccc3)[C@H](O[C@H]3OC4CO[C@@H](c5ccncc5)OC4[C@H](O)[C@@H]3O)[C@H](O)[C@@H]2O)ccc1Cl` (stereo not given in full), the half-life in data set [1], in [2], in data set [3], in data set [4], in data set [5] and in data set [6] was over 20 h throughout. Moreover, the half-life in data set [7] and in data set [8] was over 20 h each time. This compound displayed an IC50 in the data set with HASMC of 3 nM. For the same compound, the Remaining in [9] is listed as 97%.

In the data set on HASMC, `CC(=O)Nc1cc(CO[C@@H]2O[C@@H](COC(=O)c3ccccc3)[C@H](O[C@H]3O[C@@H](CO)[C@@H](O)[C@H](O)[C@@H]3O)[C@H](O)[C@@H]2O)ccc1Cl` displayed an IC50 of 34900 nM.

With `CC(=O)Nc1cc(CO[C@@H]2O[C@@H](COC(=O)c3ccccc3)[C@H](O[C@H]3OC4CO[C@@H](c5ccc(Cl)cc5)OC4[C@H](O)[C@@H]3O)[C@H](O)[C@@H]2O)ccc1Cl` (stereo not given in full), the half-life in data set [1] was 4 h; in data set [2], over 20 h; in [3], 1.7 h; in [4] it was over 20 h; in data set [5], over 20 h; in [6] it was over 20 h. The figures for the half-life in data set [7] and in data set [8] were over 20 h and 13.3 h, respectively. Also, the IC50 in data set [10] was 324 nM; in the data set with HASMC, 23 nM. The compound also had a Remaining in [9] of 0%.

With `CC(=O)Nc1cc(CO[C@@H]2O[C@@H](COC(=O)c3ccccc3)[C@H](O[C@H]3OC4CO[C@@H](c5ccccc5)OC4[C@H](O)[C@@H]3O)[C@H](O)[C@@H]2O)ccc1Cl` (stereo not given in full), the half-life is 2.3 h in data set [1]; 13 h in data set [2]; 1.9 h in data set [3]; over 20 h in data set [4]; over 20 h in data set [5]; over 20 h in data set [6]. The results for the half-life in data set [7] and in data set [8] were over 20 h and 4.2 h, respectively. Besides, the results for the IC50 (in data set [10]; in the data set on HASMC) were 923 nM and 20 nM, respectively. Further, the degraded at 18 h in [11] was 100%. This compound also showed a Reduction in the data set on Rattus norvegicus of 39%. This compound also had a Remaining in [9] of 0%.
